Bioassay records deposited in PubChem BioAssay by several laboratories.
Hits are enriched below; roughly 2.1% of the tested compounds scored in any of these assays.
Runt-CBFb FRET: Runt domain-CBFb interaction inhibition | inhibition, % at 20 µM | Q01196+Q13951 | Cerulean-Runt/Venus-CBFb FRET ratio 530/480, 1 h | 220,000 compounds, 0.46% hits;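 active means inhibition over about 50% at 20 µM in the single-dose screen, limit read from the data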
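Assay system: Cerulean-Runt domain fusion protein, energy donor; Signal: fluorescence energy transfer, 422 nm excitation, 530/480 nm emission; Timing: 1 h compound exposure, room temperature; Control set: unlabeled CBFb; Medium: Tris buffer pH 7.5 with salts and BSA; Compound: single test concentration of 20 µM, 1% DMSO final; Probe or stimulus: Venus-CBFb 100 nM.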
Runt-SMMHC FRET: blocks binding of human RUNX1 Runt domain to CBFb-SMMHC | Q01196+Q13951 | Cerulean-Runt/Venus-CBFb-SMMHC FRET ratio 530/480, 1 h | inhibition, % at 20 µM | 220,000 compounds, 0.74% hits | AID 1434;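 active means mean inhibition across duplicate retests at 20 µM reaching about 50%, limit read from the data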;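 further: inhibitors lower the FRET ratio by blocking Runt binding to CBFb-SMMHC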
Tb hexokinase: T. brucei hexokinase 1 inhibition | recombinant TbHK1, G6PDH-coupled NADH A340 | inhibition, % at 10 µM | 220,000 compounds, 0.11% hits | AID 1430;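 active means inhibition of 50% or more in the single-dose primary screen; inactive means inhibition below 50%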
Hck Nef HTS: human Hck-Nef kinase inhibition. AID 463187. 220,000 compounds, 0.68% hits. Recombinant Hck-YEEI plus Nef, Z-Lyte FRET kinase assay. inhibition, % at 20 µM;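 active means Hck-Nef kinase inhibition above about 50%, limit read from the data; inactive means inhibition below that limit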
RanGTP-Imp inh: disruptors of Ran-importin-beta complex formation – biochemical, FRET, CFP-Ran, YFP-importin-beta, homogeneous, primary screen; cell-free CFP-Ran/YFP-importin-beta FRET ratio; inhibition, % (test concentration not listed); AID 2216; 300,000 compounds, 1.1% hits;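 active means more than half of the replicate wells show a fall in the fluorescence ratio signal beyond about 16%, limit read from the data, passing the limit was not always enough; inconclusive means exactly half of the replicate wells pass the set limit; inactive means fewer than half of replicates pass the limit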
p97 inhibitor: inhibitors of human p97 ATPase | recombinant p97 ATPase, Kinase-Glo ATP luminescence, 3 h | 220,000 compounds, 0.42% hits | AID 1481 | inhibition, % at 8 µM; in the data active means inhibition above about 15%
Target sequence (P55072 whole entry, looked up): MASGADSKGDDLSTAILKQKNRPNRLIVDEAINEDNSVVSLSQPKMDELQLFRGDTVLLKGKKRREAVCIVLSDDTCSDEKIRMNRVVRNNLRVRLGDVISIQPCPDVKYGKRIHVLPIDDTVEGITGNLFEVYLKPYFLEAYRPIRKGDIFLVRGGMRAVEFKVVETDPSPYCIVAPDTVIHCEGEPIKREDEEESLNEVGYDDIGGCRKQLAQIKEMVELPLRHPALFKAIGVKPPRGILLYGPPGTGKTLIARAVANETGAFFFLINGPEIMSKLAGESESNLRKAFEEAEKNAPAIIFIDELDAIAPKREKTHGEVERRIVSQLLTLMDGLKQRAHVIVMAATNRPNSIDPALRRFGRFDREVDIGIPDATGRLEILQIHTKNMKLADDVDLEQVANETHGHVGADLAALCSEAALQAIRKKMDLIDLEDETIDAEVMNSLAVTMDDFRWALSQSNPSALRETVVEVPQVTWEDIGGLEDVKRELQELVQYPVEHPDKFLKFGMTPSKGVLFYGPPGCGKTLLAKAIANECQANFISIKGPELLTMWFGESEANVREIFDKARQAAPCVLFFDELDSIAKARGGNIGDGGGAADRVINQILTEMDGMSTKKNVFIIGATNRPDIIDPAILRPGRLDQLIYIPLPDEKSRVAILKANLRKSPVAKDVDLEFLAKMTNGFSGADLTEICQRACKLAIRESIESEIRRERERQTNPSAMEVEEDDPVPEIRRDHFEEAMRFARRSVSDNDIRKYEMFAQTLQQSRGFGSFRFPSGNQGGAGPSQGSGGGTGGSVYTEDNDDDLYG
Hck-Nef confirm: confirmation of Hck-Nef kinase inhibitors | shares compounds with Hck Nef HTS | Recombinant Hck-YEEI:Nef, Z-Lyte FRET kinase assay | calls only at 10 µM | 1,300 compounds, 28% hits | AID 463188;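 active means average inhibition of at least 50%, with Z-scores no higher than 3 in both the phospho-tyrosine peptide and fluorescence counterscreens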
Large screens that a line does not name were inactive (follow-up assays come after a bar, where shown).

CC(=O)Oc1ccc2c(C)cc(=O)oc2c1	Hck Nef HTS 86 | Hck-Nef confirm inactive
CCOC(=O)c1c(-c2ccccc2)csc1NC(=O)c1cccc(N2C(=O)CCC2=O)c1	none
COc1ccc(NC(=S)N2CCN(CCN3C(=O)c4cccc5cccc(c45)C3=O)CC2)cc1	Hck Nef HTS 129 | Hck-Nef confirm inactive
COc1ccc(CCn2c(=S)[nH]c3cc(C(=O)NCc4ccco4)ccc3c2=O)cc1OC	Hck Nef HTS 75 | Hck-Nef confirm active
Cc1c(O)ccc2c(CN3CCN(CCO)CC3)cc(=O)oc12	Runt-SMMHC FRET 79, Hck Nef HTS 63, RanGTP-Imp inh 56 | Hck-Nef confirm inactive
O=C1COc2ccc(C(=O)CSc3nc4ccccc4c(=O)n3-c3ccc(Cl)c(Cl)c3)cc2N1	Hck Nef HTS 64 | Hck-Nef confirm inactive
OC(CNCC1CCCO1)Cn1c2ccc(Cl)cc2c2cc(Cl)ccc21 (configuration not stated)	none
O=C(Nc1nnc(-c2ccc(Cl)cc2)o1)C1CCCCC1	none (no result: p97 inhibitor)
COc1ccc(C(=O)Nc2ccc(NC(=O)c3ccco3)cc2)cc1	none (no result: Runt-CBFb FRET, Runt-SMMHC FRET, Tb hexokinase, Hck Nef HTS, p97 inhibitor)
Cc1cn(-c2cc(C(=O)Nc3ccc(C)c(NC(=O)C(=O)c4c[nH]c5ccccc45)c3)cc(C(F)(F)F)c2)cn1	Hck Nef HTS 55 (no result: p97 inhibitor) | Hck-Nef confirm inactive
O=C(N/N=C/c1c[nH]c2ccccc12)c1ccc2c(c1)OCCO2	none
Cc1ccc(S(=O)(=O)CCC(=O)OCC(=O)c2cc(C)ccc2C)cc1	none (no result: Runt-CBFb FRET, Runt-SMMHC FRET, Tb hexokinase, Hck Nef HTS, p97 inhibitor)
O=S1(=O)N[C@H](c2ccccc2)C[C@H](c2ccc(C(F)(F)F)cc2)O1	none (no result: Runt-CBFb FRET, Runt-SMMHC FRET, Tb hexokinase, Hck Nef HTS, p97 inhibitor)
CC(=O)Oc1cc(OC(C)=O)c2c(C)cc(=O)oc2c1	RanGTP-Imp inh inconclusive
COc1cc(/C=C(/C#N)c2nc3ccccc3[nH]2)ccc1OCc1ccc(C(=O)O)o1	Runt-SMMHC FRET 63, Hck Nef HTS 56 | Hck-Nef confirm active
CC(C)(C)c1cc(/C=C2\NC(=O)NC2=O)cc(C(C)(C)C)c1O	none (no result: Runt-CBFb FRET, Runt-SMMHC FRET, Tb hexokinase, Hck Nef HTS, p97 inhibitor)
COc1ccc(-n2c(N)cc(=O)[nH]c2=O)cc1	Hck Nef HTS 52 | Hck-Nef confirm inactive
COc1cc(/C=C/c2sc3ccccc3[n+]2CCCS(=O)(=O)[O-])ccc1O	Hck Nef HTS 65 | Hck-Nef confirm inactive
N=Nc1c(O)n(CC(=O)Nc2ccccc2)c2ccccc12	none (no result: Runt-CBFb FRET, Runt-SMMHC FRET, Tb hexokinase, Hck Nef HTS, p97 inhibitor)
CCOc1ccc(NC(=O)CSc2nnc(C3CC3)n2C)cc1	none
Cc1ccc(/C=N/Nc2ncnc3nc[nH]c23)cc1	Hck Nef HTS 93 | Hck-Nef confirm active
Cc1ccc(NC(=O)Cn2c(O)c(N=NC(=O)c3cc([N+](=O)[O-])ccc3O)c3ccccc32)cc1	Hck Nef HTS 68 | Hck-Nef confirm active
CCOC(=O)N1CCN(c2nc3ccccc3nc2C(C#N)C(=O)NCCc2ccccc2)CC1 (configuration not stated)	none
Oc1ccc(/C=N/Nc2ncnc3nc[nH]c23)cc1	Hck Nef HTS 95 | Hck-Nef confirm active
Clc1ccc(/C=N/Nc2ncnc3nc[nH]c23)cc1	Hck Nef HTS 84 | Hck-Nef confirm active
CCOc1cc(C2C(C#N)=C(N)Oc3cc(N)ccc32)ccc1O (configuration not stated)	RanGTP-Imp inh 69 (no result: Runt-CBFb FRET, Runt-SMMHC FRET, Tb hexokinase, Hck Nef HTS, p97 inhibitor)
O=C(O)c1ccccc1/C=N/NC(=O)c1cc(-c2ccco2)nc2ccccc12	Hck Nef HTS 71 | Hck-Nef confirm active
COc1cc(C(CC(=O)Nc2cc(C)ccn2)N2Cc3ccccc3C2=O)cc(OC)c1OC (configuration not stated)	none (no result: Runt-CBFb FRET, Runt-SMMHC FRET, Tb hexokinase, Hck Nef HTS, p97 inhibitor)
O=C(Nc1ccc(Cl)cc1)N1CCCC1	none
Oc1[nH]c2ccccc2c1N=Nc1ncnc2c1oc1ccccc12	Hck Nef HTS 56 | Hck-Nef confirm inactive
O=C(COc1ccc2c(-c3ccccc3)cc(=O)oc2c1)NCC(O)c1ccccc1 (configuration not stated)	none (no result: Runt-CBFb FRET, Runt-SMMHC FRET, Tb hexokinase, Hck Nef HTS, p97 inhibitor)
COc1cc(/C=C2\SC(=Nc3ccc(O)cc3)NC2=O)cc(OC)c1OC	none
Cc1cc(-c2csc(NCc3ccccc3)n2)c(C)n1C	Hck Nef HTS 65 (no result: RanGTP-Imp inh)
O=C(Cn1nc(-c2cccc([N+](=O)[O-])c2)c2ccccc2c1=O)NCC1CCCO1 (configuration not stated)	none
Cc1cccc(NC(=O)Cn2c(O)c(N=NC(=O)c3ccccc3O)c3ccccc32)c1	Hck Nef HTS 51 | Hck-Nef confirm active
Cc1ccc(C(=O)Nc2cccc(C(F)(F)F)c2)cc1NC(=O)c1cnnc2ccccc12	Hck Nef HTS 74 (no result: p97 inhibitor) | Hck-Nef confirm inactive
CCN(CC)c1ccc(NC(=O)Cn2c(C(C)NC(=O)c3ccc(C)cc3)nc3ccccc32)cc1 (configuration not stated)	Hck Nef HTS 83 | Hck-Nef confirm active
COc1ccc2nc(C(C)O)[nH]c2c1 (configuration not stated)	none
CCC(=O)Nc1c(C#N)c2nc3ccccc3nc2n1-c1ccccc1C	RanGTP-Imp inh inconclusive
N#C/C(=C(/O)COC(=O)Cc1c[nH]c2ccccc12)c1nc2ccccc2[nH]1	Hck Nef HTS 60 | Hck-Nef confirm active
Cc1ccc(S(=O)(=O)NC(=O)NCCCN2CCOCC2)cc1	none (no result: Runt-CBFb FRET, Runt-SMMHC FRET, Tb hexokinase, Hck Nef HTS, p97 inhibitor)
Brc1ccc(C2C3=C(Nc4ncnn42)c2ccccc2OC3c2ccncc2)cc1 (configuration not stated)	Hck Nef HTS 73 | Hck-Nef confirm active
COc1ccc2nc(NC(=O)c3cc(C)oc3C)sc2c1	none
COc1cccc(N=c2oc3ccc(OC)cc3cc2-c2nc3ccccc3[nH]2)c1	Hck Nef HTS 99 | Hck-Nef confirm active
c1csc(CNc2ncnc3nc[nH]c23)c1	none
COc1cc(/C=C2\SC(=N)N(c3ccc(F)cc3)C2=O)ccc1O	Hck Nef HTS 77 | Hck-Nef confirm inactive
Cc1cc(-c2csc(NC(=O)c3ccc(=O)[nH]c3)n2)c(C)n1Cc1ccco1	Hck Nef HTS 81, p97 inhibitor 51 | Hck-Nef confirm inactive
O=C(CC1SC(=NCC2CCCO2)NC1=O)Nc1cc([N+](=O)[O-])ccc1Cl (configuration not stated)	none
COC(=O)c1cc(C)sc1NC(=O)CN1CCN(C(=O)C2CCCO2)CC1 (configuration not stated)	none (no result: Runt-CBFb FRET, Runt-SMMHC FRET, Tb hexokinase, Hck Nef HTS, p97 inhibitor)
CC(NC(=O)OC(C)(C)C)C(=O)Oc1cc2oc(=O)cc(-c3ccccc3)c2cc1Cl (configuration not stated)	Runt-SMMHC FRET 79
CCN1CCN(Cc2ccc(NC(=O)c3ccc(C)c(NC(=O)c4ccno4)c3)cc2C(F)(F)F)CC1	Hck Nef HTS 101 (no result: p97 inhibitor) | Hck-Nef confirm active
CCOC(=O)c1[nH]c2ccc(OC)cc2c1NC(=O)CCN1CCC(C)CC1	none
CCOc1ccc(C(=O)N/N=C/c2cc(Cl)ccc2[N+](=O)[O-])cc1	none
